These results are taken from ChEMBL document CHEMBL4346663, “N-Cinnamoylanthranilates as human TRPA1 modulators: Structure-activity relationships and channel binding sites” (Eur J Med Chem, 2019).

Activity calls are given as the source filed them. The calls are words filed in the database; no cut-off is given here.

Data set [1] deals with T1, Transient receptor potential cation channel subfamily A member 1 (Homo sapiens, UniProt O75762). The experiment in a line: Agonist activity at human TRPA1 expressed in HEK293 cells assessed as increase in calcium influx by Fluo-4-AM dye based fluorescence assay. Format: cell-based. The following applies: for EC50: read-out: EC50. The method, boiled down:
(§1)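 Stably transfected hTRPA1- or hTRPM8-HEK293 cells on poly-D-lysine plates for 48 h, loaded with Fluo-4AM (2 µM, 45 min, dark, room temperature), in isotonic HEPES buffer pH 7.4. FlexStation 240 s run: 20 s baseline, compound added, calcimycin added at 180 s. ΔRFU expressed as % calcimycin, DMSO-subtracted. Screening N = 3. Dose-response curves fitted for logEC50 (N = 3 in duplicate or triplicate).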

The target in data set [2] is T2, Transient receptor potential cation channel subfamily M member 8 (Homo sapiens, UniProt Q7Z2W7). The data set can be described thus: Agonist activity at human TRPM8 expressed in HEK293 cells assessed as increase in calcium influx at 30 uM by Fluo-4-AM dye based fluorescence assay relative to calcimycin. The class given is cell-based. In short, it runs like this: as §1
Target sequence in this assay (Q7Z2W7 whole entry, looked up): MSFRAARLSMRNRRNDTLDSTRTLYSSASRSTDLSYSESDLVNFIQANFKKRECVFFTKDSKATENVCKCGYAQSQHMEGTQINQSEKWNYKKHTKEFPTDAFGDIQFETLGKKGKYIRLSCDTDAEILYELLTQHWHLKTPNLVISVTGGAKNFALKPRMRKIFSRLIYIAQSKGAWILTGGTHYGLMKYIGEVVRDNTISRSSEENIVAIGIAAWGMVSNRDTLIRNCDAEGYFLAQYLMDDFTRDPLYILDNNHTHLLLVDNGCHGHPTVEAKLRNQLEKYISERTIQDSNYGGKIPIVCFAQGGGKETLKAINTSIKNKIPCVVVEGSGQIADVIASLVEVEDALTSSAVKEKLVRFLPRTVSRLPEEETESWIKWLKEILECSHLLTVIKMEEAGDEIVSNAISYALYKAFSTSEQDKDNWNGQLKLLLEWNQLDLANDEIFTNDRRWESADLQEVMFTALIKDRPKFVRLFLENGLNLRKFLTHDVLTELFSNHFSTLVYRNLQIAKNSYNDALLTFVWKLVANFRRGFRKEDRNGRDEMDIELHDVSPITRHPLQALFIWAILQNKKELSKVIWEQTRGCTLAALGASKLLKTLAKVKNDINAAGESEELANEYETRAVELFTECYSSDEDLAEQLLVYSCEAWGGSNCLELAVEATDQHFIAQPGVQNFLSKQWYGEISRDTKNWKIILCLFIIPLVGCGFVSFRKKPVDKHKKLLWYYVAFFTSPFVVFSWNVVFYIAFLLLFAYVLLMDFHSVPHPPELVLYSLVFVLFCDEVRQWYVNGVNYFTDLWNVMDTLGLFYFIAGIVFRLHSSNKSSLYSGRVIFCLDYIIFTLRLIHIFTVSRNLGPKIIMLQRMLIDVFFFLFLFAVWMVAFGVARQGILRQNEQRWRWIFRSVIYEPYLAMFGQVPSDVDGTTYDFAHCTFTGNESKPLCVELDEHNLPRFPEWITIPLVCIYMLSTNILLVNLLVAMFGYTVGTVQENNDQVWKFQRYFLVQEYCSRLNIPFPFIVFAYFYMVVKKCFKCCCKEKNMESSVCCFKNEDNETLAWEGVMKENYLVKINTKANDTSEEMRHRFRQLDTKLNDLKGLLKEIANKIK

For data set [3], the target named is T2, Transient receptor potential cation channel subfamily M member 8. The experiment in a line: Antagonist activity at human TRPM8 expressed in HEK293 cells assessed as increase in calcium influx at 100 uM incubated for 10 mins prior to WS5 challenge by Fluo-4-AM dye based fluorescence assay relative to WS5. The class given is cell-based. The arrangement: scale not given: the % may be the effect or the level left. In short, it runs like this:
(§2)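 hTRPM8-HEK293 cells loaded with Fluo-4AM (2 µM, 45 min). Test compound pre-incubated 10 min before WS5 standard agonist. FlexStation fluorescence at 485/538 nm. ΔRFU given as % of WS5 response after DMSO vehicle subtraction. N = 3. IC50 from dose-response curves.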
Target sequence in this assay (Q7Z2W7 whole entry, looked up): as above

Data set [4] addresses T1, Transient receptor potential cation channel subfamily A member 1. The data set can be described thus: Antagonist activity at human TRPA1 expressed in HEK293 cells assessed as increase in calcium influx at 100 uM incubated for 10 mins prior to CA addition by Fluo-4-AM dye based fluorescence assay relative to CA. The arrangement: scale not given: the % may be the effect or the level left. Format: cell-based. The method, boiled down: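 hTRPA1-HEK293 cells loaded with Fluo-4AM (2 µM). Compound pre-incubated 10 min, then cinnamaldehyde standard agonist added. FlexStation read, ex 485/em 538 nm. ΔRFU normalized to the CA response set at 100 % after DMSO vehicle subtraction. N = 3. logIC50 taken from dose-response fits.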

Data set [5] has the same target. The experiment in a line: Agonist activity at human TRPA1 expressed in HEK293 cells assessed as increase in calcium influx at 30 uM by Fluo-4-AM dye based fluorescence assay relative to calcimycin. The class given is cell-based. The method, boiled down: as §1
For data set [6], the target named is T2, Transient receptor potential cation channel subfamily M member 8. The data set can be described thus: Agonist activity at human TRPM8 expressed in HEK293 cells assessed as increase in calcium influx at 100 uM by Fluo-4-AM dye based fluorescence assay relative to calcimycin. Format: cell-based. The method, boiled down:
as §1
Target sequence in this assay (Q7Z2W7 whole entry, looked up): as above

Data set [7] in a line: Dissociation constant, pKa of the compound at pH 7.4. Format: physicochemical.
The target in data set [8] is T1, Transient receptor potential cation channel subfamily A member 1. The data set can be described thus: Antagonist activity at human TRPA1 expressed in HEK293 cells assessed as inhibition of CA-induced increase in calcium influx incubated for 10 mins prior to CA addition by Fluo-4-AM dye based fluorescence assayy. The class given is cell-based.
In data set [9] the test system is Transient receptor potential cation channel subfamily A member 1 (Homo sapiens), O75762 [F944A]. The data set can be described thus: Agonist activity at human TRPA1 Phe944Ala mutant expressed in HEK293 cells assessed as Ca2+ influx at 30 uM by fluorescence assay. The class given is cell-based. In short, it runs like this: (§3)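 HEK293 cells stably expressing hTRPA1 point mutants (C621A, F909A or F944A), single-cell cloned under G418 selection. Cells plated on poly-D-lysine for 48 h, loaded with Fluo-4AM 2 µM for 45 min at room temperature. FlexStation read (ex 485/em 538 nm): 20 s baseline, compound added, calcimycin added at 180 s. Response expressed as % calcimycin from ΔRFU, vehicle-subtracted, and compared with wild-type hTRPA1 cells.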

Data set [10] concerns Transient receptor potential cation channel subfamily A member 1 (Homo sapiens), O75762 [F909A]. The experiment in a line: Agonist activity at human TRPA1 Phe909Ala mutant expressed in HEK293 cells assessed as Ca2+ influx at 30 uM by fluorescence assay. Format: cell-based. The method, boiled down: as §3
Data set [11] concerns the target T2, Transient receptor potential cation channel subfamily M member 8. The experiment in a line: Antagonist activity at human TRPM8 expressed in HEK293 cells assessed as increase in calcium influx at 3 uM incubated for 10 mins prior to WS5 challenge by Fluo-4-AM dye based fluorescence assay relative to WS5. The arrangement: scale not given: the % may be the effect or the level left. Format: cell-based. The method, boiled down:
as §2
Target sequence in this assay (Q7Z2W7 whole entry, looked up): as above

Data set [12] concerns the target T1, Transient receptor potential cation channel subfamily A member 1. The data set can be described thus: Agonist activity at human TRPA1 expressed in HEK293 cells assessed as increase in calcium influx at 3 uM by Fluo-4-AM dye based fluorescence assay relative to calcimycin. Format: cell-based. In short, it runs like this:
as §1

Data set [13] concerns the target T2, Transient receptor potential cation channel subfamily M member 8. The data set can be described thus: Antagonist activity at human TRPM8 expressed in HEK293 cells assessed as inhibition in WS5-induced increase in calcium influx incubated for 10 mins prior to WS5 challenge by Fluo-4-AM dye based fluorescence assay. The class given is cell-based. In short, it runs like this:
as §2
Target sequence in this assay (Q7Z2W7 whole entry): as the sequence (Q7Z2W7 whole entry, looked up) above

Data set [14] deals with Transient receptor potential cation channel subfamily A member 1 (Homo sapiens), O75762 [F909A]. The experiment in a line: Agonist activity at human TRPA1 Phe909Ala mutant expressed in HEK293 cells assessed as Ca2+ influx at 10 uM by fluorescence assay. Format: cell-based. In short, it runs like this: as §3

Sequence of Transient receptor potential cation channel subfamily A member 1 (Homo sapiens), O75762 [F909A] (O75762 whole entry F909A): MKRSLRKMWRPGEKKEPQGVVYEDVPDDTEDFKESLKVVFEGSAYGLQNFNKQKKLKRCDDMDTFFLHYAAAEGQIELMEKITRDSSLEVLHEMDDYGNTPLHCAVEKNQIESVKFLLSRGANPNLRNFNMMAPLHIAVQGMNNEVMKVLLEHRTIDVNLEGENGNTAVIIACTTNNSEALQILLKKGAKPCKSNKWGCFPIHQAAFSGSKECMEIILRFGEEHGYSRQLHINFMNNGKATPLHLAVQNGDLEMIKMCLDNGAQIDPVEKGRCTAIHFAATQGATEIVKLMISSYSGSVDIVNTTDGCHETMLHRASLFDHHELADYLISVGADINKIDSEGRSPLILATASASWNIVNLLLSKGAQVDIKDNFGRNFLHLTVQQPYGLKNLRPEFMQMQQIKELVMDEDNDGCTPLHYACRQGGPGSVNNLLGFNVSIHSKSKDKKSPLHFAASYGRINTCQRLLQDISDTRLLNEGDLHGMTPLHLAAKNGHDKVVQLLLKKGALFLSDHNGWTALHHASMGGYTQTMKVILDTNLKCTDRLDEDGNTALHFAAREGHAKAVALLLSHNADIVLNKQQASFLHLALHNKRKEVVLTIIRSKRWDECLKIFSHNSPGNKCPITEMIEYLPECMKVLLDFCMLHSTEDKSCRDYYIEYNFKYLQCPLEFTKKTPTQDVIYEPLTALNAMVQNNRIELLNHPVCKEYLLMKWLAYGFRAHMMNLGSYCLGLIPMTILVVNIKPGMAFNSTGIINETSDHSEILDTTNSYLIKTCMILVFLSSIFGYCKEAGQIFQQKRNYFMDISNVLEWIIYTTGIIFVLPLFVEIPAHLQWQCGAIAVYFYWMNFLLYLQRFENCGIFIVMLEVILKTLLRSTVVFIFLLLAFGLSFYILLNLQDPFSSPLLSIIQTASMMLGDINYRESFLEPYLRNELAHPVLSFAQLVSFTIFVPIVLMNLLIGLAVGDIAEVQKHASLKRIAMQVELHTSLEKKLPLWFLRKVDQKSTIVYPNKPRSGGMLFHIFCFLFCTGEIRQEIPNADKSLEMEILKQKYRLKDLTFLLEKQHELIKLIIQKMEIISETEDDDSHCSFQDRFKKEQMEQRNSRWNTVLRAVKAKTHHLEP
Sequence of Transient receptor potential cation channel subfamily A member 1 (Homo sapiens), O75762 [F944A] (O75762 whole entry F944A): as the sequence (O75762 whole entry F909A) above, with A909F, F944A counted along it
T1 sequence (O75762 whole entry): as the sequence (O75762 whole entry F909A) above, with A909F counted along it

With `COc1cccc(NC(=O)/C=C/c2ccc(Cl)cc2)c1`, in data set [1], the pEC50 entry was “inactive”.
With `O=C(/C=C/c1ccccc1)Nc1ccccc1C(=O)O`, the outcome in data set [2] and in data set [6] was inactive. In addition, the results for the Activity in data set [3], in data set [4] and in data set [5] were 48%, 42% and 24%, respectively. The same compound yielded a pKa in [7] of 3.5.
On to `CCOc1cc(/C=C/C(=O)Nc2ccccc2C(=O)O)ccc1O`, for which the outcome in data set [2] and in data set [6] was inactive. In addition, the figures for the Activity in [3], in data set [4] and in data set [5] were 73%, 34% and 5%, respectively. Besides, the IC50 in data set [8] worked out at 106 µM. In data set [7], this compound yielded a pKa of 3.5.
With `CC(=C\c1ccc(Cl)cc1)/C(C)=N/O` [AP18 5], the IC50 in data set [8] is 4 µM.
In turn, `COC(=O)c1ccccc1NC(=O)/C=C/c1ccc([N+](=O)[O-])cc1` yielded a pKa in data set [7] of 13.6.
`C=CC=O` [ACROLEIN]: in data set [1], the EC50 was found to be 27 µM. In data set [9], the result was inactive. In addition, the result in data set [10] was Active.
Regarding `O=C(O)[C@@H]1CCCN1C(=O)/C=C/c1ccccc1`, the outcome in data set [2] and in data set [6] was inactive. In addition, the Activity in [3] was found to be 65%; in data set [4], 79%; in [5], 5%. The same compound yielded a pKa in [7] of 3.2.
With `COC(=O)c1ccccc1NC(=O)/C=C/c1ccccc1Cl`, the Activity in data set [11] worked out at 53%; in data set [12], 29%. In data set [7], this compound displayed a pKa of 13.7.
Consider `O=C(/C=C/c1ccc([N+](=O)[O-])cc1)Nc1ccccc1C(=O)O`, for which the outcome in [2] and in [6] was inactive. Also, the EC50 in data set [1] was 219 µM. Moreover, the Activity came to 39% in data set [3], 33% in data set [4] and 25% in data set [5]. Besides, the pKa in [7] worked out at 3.4.
Turning to `COc1ccccc1/C=C/C(=O)Nc1ccccc1C(=O)O`, the outcome in data set [2] and in data set [6] was inactive. The EC50 in [1] is 75 µM. The Activity was determined as 32% in data set [3], 14% in [4] and 33% in data set [5]. Further, the IC50 in [13] stood at 41 µM; in data set [8], 51 µM. Moreover, the pKa in data set [7] is 3.4.
As to `O=C(CCc1ccccc1)Nc1ccccc1C(=O)O`, the result in [2] and in data set [6] was inactive. For the same compound, the figures for the Activity in data set [3], in [4] and in data set [5] were 48%, 81% and 10%, respectively. The same compound came in with a pKa in data set [7] of 3.5.
As to `COc1ccc(/C=C/C(=O)Nc2ccccc2C(=O)O)cc1`, the result in data set [2], in [9] and in data set [6] was inactive. Also, the EC50 in data set [1] is 49 µM. Moreover, the figures for the Activity in data set [3], in [4] and in data set [5] were 68%, 19% and 27%, respectively. Moreover, in [8], the IC50 turned out to be 12 µM. Moreover, the result in [10] was Active. This compound gave a pKa in data set [7] of 3.5.
Take `O=C(O)C1CCCCN1C(=O)/C=C/c1ccccc1` (racemic): the result in [2] and in data set [6] was inactive. Also, the Activity was 72% in data set [3], 71% in data set [4] and 7% in data set [5]. Moreover, the pKa in [7] stood at 3.3.
Turning to `COC(=O)c1ccccc1NC(=O)/C=C/c1ccc(OC(C)=O)cc1`, the values for the Activity in data set [11] and in data set [12] were 84% and 10%, respectively. This compound also had a pKa in [7] of 13.8.
On to `COC(=O)c1ccccc1NC(=O)/C=C/c1ccc(Cl)cc1`, for which the values for the Activity in [11] and in data set [12] were 70% and 45%, respectively. The pKa in data set [7] was 13.8.
For the compound `C/C(=C\c1ccccc1)C(=O)Nc1ccccc1C(=O)O`, the outcome in data set [2], in data set [9] and in [6] was inactive. Further, in data set [1], the EC50 turned out to be 133 µM. Also, the values for the Activity in [3], in data set [4] and in [5] were 28%, 29% and 33%, respectively. Further, the IC50 in data set [13] came to 27 µM. Further, the outcome in data set [10] was Active. Further, the pKa in data set [7] was 3.5.
For the compound `COc1ccc(CCC(=O)Nc2ccccc2C(=O)O)cc1`, the outcome in [2] and in [6] was inactive. The Activity in data set [3] came out at 57%; in data set [4], 74%; in data set [5], 6%. In [7], the pKa turned out to be 3.5.
As to `COc1ccc(/C=C/C(=O)Nc2ccccc2C(=O)O)cc1OC`, the result in data set [2] and in [6] was inactive. In addition, the values for the Activity in data set [3], in data set [4] and in [5] were 65%, 56% and 6%, respectively. Besides, the IC50 in data set [8] turned out to be 126 µM. In [7], this compound displayed a pKa of 3.5.
As to `Cc1ccc(C(C)C)cc1O` [CARVACROL], the EC50 in [1] was found to be 17 µM. Moreover, the outcome in data set [9] and in data set [10] was inactive.
Take `O=C(/C=C/c1ccc(O)c(O)c1)Nc1ccccc1C(=O)O`: the result in data set [6] was inactive. The compound also displayed a pKa in [7] of 3.5.
On to `COC(=O)c1ccccc1NC(=O)/C=C/c1ccc(OC(C)=O)c(OC(C)=O)c1`, for which the Activity was 102% in data set [11] and 12% in data set [12]. In data set [7], this compound registered a pKa of 13.6.
As to `C=CCN=C=S`, the result in data set [14] was Active.
For `Cc1ccc(/C=C/C(=O)Nc2ccccc2C(=O)O)cc1`, the outcome in data set [2], in data set [9] and in data set [6] was inactive. Further, in [1], the EC50 was determined as 149 µM. Also, the Activity in [3] came to 48%; in [4], 40%; in data set [5], 30%. Also, the result in [10] was Active. Also, in data set [7], the pKa amounted to 3.5.
Regarding `COC(=O)c1ccccc1NC(=O)/C=C/c1ccc(Br)cc1`, the Activity came to 79% in data set [11] and 41% in data set [12]. This compound displayed a pKa in data set [7] of 13.8.
In the case of `O=C(Nc1ccccc1C(=O)O)/C(=C/c1ccccc1)c1ccccc1`, the Activity in data set [2] turned out to be 14%; in data set [4] it was 22%; in data set [5] it was 66%; in data set [6], 34%. Besides, in data set [1], the EC50 worked out at 11 µM. In addition, in [14], the outcome was Active. In [7], this compound displayed a pKa of 3.4.
For the compound `CN(C)c1ccc(/C=C/C(=O)Nc2ccccc2C(=O)O)cc1`, the result in [6] was inactive. This compound yielded a pKa in data set [7] of 3.5.
With `COC(=O)c1ccccc1NC(=O)/C=C/c1ccc(F)cc1`, the results for the Activity in data set [11] and in data set [12] were 85% and 34%, respectively. The pKa in data set [7] was 13.9.
With `COC(=O)c1ccccc1NC(=O)/C=C/c1ccc(C(F)(F)F)cc1`, the Activity in [11] stood at 81%; in [12], 29%. In data set [7], this compound came in with a pKa of 13.7.
Regarding `COC(=O)c1ccccc1NC(=O)/C=C/c1ccc(N(C)C)cc1`, the figures for the Activity in data set [11] and in data set [12] were 86% and 27%, respectively. The pKa in data set [7] was found to be 4.8.
The corresponding values for `COC(=O)c1ccccc1NC(=O)/C=C/c1ccc(C)cc1` are 88%, 28% and 13.9.
